Laboratory results from ChEMBL document CHEMBL3272033, “Physicochemical and pharmacological studies of some 8-substituted decahydroisoquinolines” (J Med Chem, 1976).

Tests used:
[1] = Effect on transmembrane action potential in dog purkinje cells assessed as change in amplitude at 10 mg/l after 20 mins in presence of 2.7 mM/l K+ relative to control; format: functional, Canis lupus familiaris
In short: (§1)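 Purkinje false tendons with attached myocardium came from adult dogs (10–15 kg) anesthetized with pentobarbital 30 mg/kg iv. Tissue was bathed in Tyrode (KCl 2.7 or 5.4 mM) gassed with 95% O2-5% CO2 at 37 °C and impaled with glass microelectrodes. Compound was given as a bolus to the final bath concentration, with records at 2–20 min. Two preparations per compound; % change from control at 20 min.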

[2] = Effect on transmembrane action potential in dog purkinje cells assessed as change in amplitude at 10 mg/l after 20 mins in presence of 5.4 mM/l K+ relative to control; format: functional, Canis lupus familiaris; in short: as §1
[3] = Effect on transmembrane action potential in dog purkinje cells assessed as average rising velocity at 20 mg/l after 20 mins in presence of 5.4 mM/l K+ relative to control; format: functional, Canis lupus familiaris
In short: (§2)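 Canine Purkinje false-tendon preparations from pentobarbital-anesthetized dogs, in oxygenated Tyrode at 37 °C with KCl 2.7 or 5.4 mM. Compound given by bolus to the final bath concentration. TMAP recorded by intracellular glass microelectrode before dosing and 2–20 min after. ARV of phase 0 (V/s) and activation time (ms) expressed as % change from control at 20 min. Two preparations per compound.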

[4] = Therapeutic index, ratio of LD50 for toxicity to ED50 for antiarrhythmic activity in ip dosed Swiss-Webster albino mouse; format: organism-based, Heart; conditions: in vivo, read-out: Ratio LD50/ED50
Heart [5] = assay: Antiarrhythmic activity in Hartley guinea pig atria assessed as change in spontaneous rate at 55.2 uM/l after 5 mins; format: functional, Cavia porcellus
In short: (§3)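 Spontaneously beating isolated atria held under initial tension; bath fluid changed every 10 min; stabilised about 1 h. Maximum driving rate found with 1-ms square pulses at 50% above threshold voltage, 10 s every 30 s; the frequency just before failure of following is the MDR. Control is the mean of two determinations. Spontaneous rate recorded by tachograph. Values are % change from control at peak response, generally 5–30 min.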

[6] = Effect on transmembrane action potential in dog purkinje cells assessed as change in amplitude at 50 mg/l after 20 mins in presence of 2.7 mM/l K+ relative to control; format: functional, Canis lupus familiaris; in short: as §1
[7] = Effect on transmembrane action potential in dog purkinje cells assessed as change in amplitude at 25 mg/l after 20 mins in presence of 2.7 mM/l K+ relative to control; format: functional, Canis lupus familiaris; in short: as §1
[8] = Effect on transmembrane action potential in dog purkinje cells assessed as change in amplitude at 20 mg/l after 20 mins in presence of 5.4 mM/l K+ relative to control; format: functional, Canis lupus familiaris; in short: as §1
[9] = Dissociation constant, pKa of the compound in 0.01 M potassium hydrogen phthalate; format: physicochemical
In short: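 pKa by potentiometric titration with 0.01 M potassium hydrogen phthalate in a thermostated vessel, stirred, under nitrogen bubbling, using glass and calomel electrodes. pKa is the mean pH at half-neutralization from four titrations. Endpoints were taken from parallel tangents on either side of the inflection.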

Heart [10] = assay: Antiarrhythmic activity in Hartley guinea pig atria assessed as change in maximum driving rate at 55.2 uM/l after 5 mins; format: functional, Cavia porcellus; in short: as §3
[11] = Effect on transmembrane action potential in dog purkinje cells assessed as change in amplitude at 40 mg/l after 20 mins in presence of 5.4 mM/l K+ relative to control; format: functional, Canis lupus familiaris; in short: as §1
Mus musculus [12] = assay: Antiarrhythmic activity in ip dosed Swiss-Webster albino mouse assessed as prevention of chloroform-induced ventricular fibrillation; format: functional, Heart
Homo sapiens [13] = organism: Homo sapiens; assay: Drug absorption in buccal cavity in human at pH 9.3 after 5 mins by UV spectrometry; format: ADME, organism-based; conditions: in vivo, other, pH 9.3, 5 min
In short: (§4)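 3 mg compound in 25 ml buffer (0.1 M phosphate pH 5.50 or 7.50; tetraborate pH 9.30) swished in the mouth for 5 min, expelled, and combined with a 10 ml water rinse. Made up to 50 ml; aliquot basified to pH 10 and ether-extracted, then back-extracted into 0.1 N HCl. UV absorbance read at λmax against Beer's law plots; the unrecovered fraction is taken as % absorbed. One to three subjects.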

[14] = Effect on transmembrane action potential in dog purkinje cells assessed as average rising velocity at 50 mg/l after 20 mins in presence of 2.7 mM/l K+ relative to control; format: functional, Canis lupus familiaris; in short: as §2
Mus musculus [15] = assay: Toxicity in ip dosed Swiss-Webster albino mouse; format: organism-based; conditions: in vivo
[16] = Effect on transmembrane action potential in dog purkinje cells assessed as average rising velocity at 10 mg/l after 20 mins in presence of 2.7 mM/l K+ relative to control; format: functional, Canis lupus familiaris; in short: as §2
[17] = Effect on transmembrane action potential in dog purkinje cells assessed as average rising velocity at 10 mg/l after 20 mins in presence of 5.4 mM/l K+ relative to control; format: functional, Canis lupus familiaris; in short: as §2
[18] = Effect on transmembrane action potential in dog purkinje cells assessed as change in activation time at 10 mg/l after 20 mins in presence of 5.4 mM/l K+ relative to control; format: functional, Canis lupus familiaris; in short: as §2
[19] = Effect on transmembrane action potential in dog purkinje cells assessed as change in activation time at 40 mg/l after 20 mins in presence of 5.4 mM/l K+ relative to control; format: functional, Canis lupus familiaris; in short: as §1
[20] = Effect on transmembrane action potential in dog purkinje cells assessed as change in activation time at 20 mg/l after 20 mins in presence of 5.4 mM/l K+ relative to control; format: functional, Canis lupus familiaris; in short: as §2
[21] = Effect on transmembrane action potential in dog purkinje cells assessed as average rising velocity at 25 mg/l after 20 mins in presence of 2.7 mM/l K+ relative to control; format: functional, Canis lupus familiaris; in short: as §2
[22] = Effect on transmembrane action potential in dog purkinje cells assessed as change in activation time at 25 mg/l after 20 mins in presence of 2.7 mM/l K+ relative to control; format: functional, Canis lupus familiaris; in short: as §2
[23] = Effect on transmembrane action potential in dog purkinje cells assessed as change in activation time at 50 mg/l after 20 mins in presence of 2.7 mM/l K+ relative to control; format: functional, Canis lupus familiaris; in short: as §1
[24] = Effect on transmembrane action potential in dog purkinje cells assessed as average rising velocity at 40 mg/l after 20 mins in presence of 5.4 mM/l K+ relative to control; format: functional, Canis lupus familiaris; in short: as §2
Homo sapiens [25] = organism: Homo sapiens; assay: Drug absorption in buccal cavity in human at pH 7.50 after 5 mins by UV spectrometry; format: ADME, organism-based; conditions: in vivo, other, pH 7.5, 5 min; in short: as §4
Homo sapiens [26] = organism: Homo sapiens; assay: Drug absorption in buccal cavity in human at pH 5.50 after 5 mins by UV spectrometry; format: ADME, organism-based; conditions: in vivo, other, pH 5.5, 5 min; in short: as §4
[27] = Effect on transmembrane action potential in dog purkinje cells assessed as change in activation time at 10 mg/l after 20 mins in presence of 2.7 mM/l K+ relative to control; format: functional, Canis lupus familiaris; in short: as §2

Work on COc1cc(C(=O)N[C@@H]2CCC[C@@H]3CCN(C)C[C@H]32)cc(OC)c1OC (mixture of isomers) yielded an Activity [1] of 0%, an Activity [2] of 0% and an Activity [3] of -29%. The selectivity ratio [4] was 6.7, the Activity (Heart [5]) was -14.4% and the Activity [6] was -8%. It also gave an Activity [7] of -2%, an Activity [8] of 0% and a pKa [9] of 8.75. The Activity (Heart [10]) was -13.3%, the Activity [11] was -6% and the ED50 (Mus musculus [12]) was 124 µmol/kg. The Drug absorption (Homo sapiens [13]) was 31.1%, the Activity [14] was -44% and the LD50 (Mus musculus [15]) was 835. For the same compound, the Activity [16] was -9%, the Activity [17] was -24% and the Activity [18] was -4%. It also gave an Activity [19] of -1%, an Activity [20] of -1% and an Activity [21] of -19%. For the same compound, the Activity [22] was 23%, the Activity [23] was 105% and the Activity [24] was -50%. For the same compound, the Drug absorption (Homo sapiens [25]) was 18.1%, the Drug absorption (Homo sapiens [26]) was 5.5% and the Activity [27] was 2%.
